Measurements gathered from unrelated publications.
Lines come from different studies, so protocols differ.
Target: Cannabinoid receptor 2 (CNR2, Homo sapiens, UniProt P34972)
Read-out: ligand displacement
Method: radioligand

CCCc1cc(O)c2c(c1)OC(C)(C)[C@@H]1CCC(C)=C[C@@H]21 — Ki (cell membranes): 0.105 µM
NC(=O)[C@@H]1CC(F)(F)CN1C(=O)c1ccc(N2CC(F)(F)C2)c(OCC2CC2)n1 — Ki (cell membranes): 0.04 µM
CCCCCc1cc(O)c2c(c1)OC(C)(C)[C@@H]1CC=C(C)[C@H](O)[C@@H]21 — Ki (cell membranes): 0.03 µM
CCOC(=O)C(CCCOC)NC(=O)c1ccc(C2CC2)c(Cc2ccc(F)cc2)n1 (stereo not drawn) — Ki (cell membranes): 0.017 µM
CCCCCc1cc(O)c(C/C=C(\C)CCC2OC2(C)C)c(O)c1 (stereo not drawn) — Ki (cell membranes): 4.72 µM
Cc1c(C(=O)Nc2ccc(F)nc2)nc(-c2ccc(Cl)cc2Cl)n1-c1ccc(OS(=O)(=O)CCC(F)(F)F)cc1 — Ki (cell membranes): 0.0014 µM
CCCCCc1cc(O)c2c(c1)OC(C)(C)c1ccc(C)cc1-2 — Ki (cell membranes): 0.073 µM
CC1(C)C(C(=O)c2cn(CCCCCF)c3ccccc23)C1(C)C — Ki (cell membranes): 0.00213 µM
CCCCC/C=C\C/C=C\C/C=C\C/C=C\CCCC(=O)NCCCl — Ki (cell membranes): 5.2 µM
CCOC(=O)[C@](CC)(CCC[S+]([O-])CCOCCOCCNC(=O)OC(C)(C)C)NC(=O)c1ccc(C2CC2)c(Cc2ccc(F)cc2)n1 (stereo partly drawn) — Ki (cell membranes): 0.029 µM
CCCCCn1c2ccccc2c2cc(C(=O)N3CCN(CC(=O)NC(C)(C)C)CC3)ccc21 — Ki: 2 µM
CCOC(=O)C(CC)(CCCSC)NC(=O)c1ccc(C2CC2)c(Cc2ccc(F)cc2)n1 (stereo not drawn) — Ki (cell membranes): 0.0013 µM
CCCS(=O)(=O)Oc1ccc(-n2c(-c3ccc(Cl)cc3Cl)nc(C(=O)NN3CCCCC3)c2C)cc1 — Ki (cell membranes): 0.035 µM
C=CCC(CC)(NC(=O)c1ccc(C2CC2)c(Cc2ccc(F)cc2)n1)C(=O)OCC (stereo not drawn) — Ki (cell membranes): 0.0008 µM
Cc1nonc1Cn1nnc2c(N3CC[C@H](O)C3)nc(C(C)(C)C)nc21 — Ki (cell membranes): 0.011 µM
